These results are taken from ChEMBL document CHEMBL2150936, “Anticancer activity of small amphipathic β²,²-amino acid derivatives” (Eur J Med Chem, 2012).

For this assay, the system named is MRC5. As to the kind of experiment: Cytotoxicity against human MRC5 cells after 4 hrs by MTT assay. It counts as cell-based. The conditions noted are these: MRC5, 4 h. A digest of the protocol: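 MRC-5 embryonic lung fibroblast monolayers in MEM with 10% FBS were seeded at 1 × 10^5 cells/ml, grown overnight, then medium was replaced with compound solution. Exposure was 4 h at 37 °C, 5% CO2, then MTT for 2 h. Formazan was dissolved in acidic isopropanol (0.04 N HCl) and absorbance read at 590 nm. Background-corrected viability was taken relative to medium-only control, with Triton X-100 as positive control.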

In the case of `NCCNC(=O)C(CN)(Cc1ccc2ccccc2c1)Cc1ccc2ccccc2c1`, the EC50 (in general, the concentration needed to bring the measured effect to its halfway point) came out at 22 µM.
